# High-throughput results: PubChem, Johns Hopkins Ion Channel Center
# Kir21 inh: inhibitors of mouse Kir2.1 inward-rectifier potassium channel. P35561. HEK293-Kir2.1, FluxOR thallium flux fluorescence; stronger effect = lower value. B-score at 10 µM. actives 0.85% (n = 310,000). AID 1672;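 active means fluorescence ratio B-score at or below minus 3 SD of library scores, with starting-brightness B-score within 2 SD, cut at about -4.2 in these data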;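 further: channel flux triggered by added potassium and thallium sulfate stimulus; B-score of peak minus minimum fluorescence over baseline after thallium stimulus; more negative B-score means stronger Kir2.1 block with less thallium influx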
# TRPC4 block: TRPC4 (mouse) channel inhibition. Q9QUQ5. HEK293 TRPC4beta/mu-opioid, DAMGO-evoked Fluo4 calcium flux; stronger effect = lower value. B-score at 10 µM. actives 0.39% (n = 300,000);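 active means B-score over 3 SD under the library average, no early fluorescence shift, positive overall ratio signal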
# Target sequence (Q9QUQ5 whole entry, looked up): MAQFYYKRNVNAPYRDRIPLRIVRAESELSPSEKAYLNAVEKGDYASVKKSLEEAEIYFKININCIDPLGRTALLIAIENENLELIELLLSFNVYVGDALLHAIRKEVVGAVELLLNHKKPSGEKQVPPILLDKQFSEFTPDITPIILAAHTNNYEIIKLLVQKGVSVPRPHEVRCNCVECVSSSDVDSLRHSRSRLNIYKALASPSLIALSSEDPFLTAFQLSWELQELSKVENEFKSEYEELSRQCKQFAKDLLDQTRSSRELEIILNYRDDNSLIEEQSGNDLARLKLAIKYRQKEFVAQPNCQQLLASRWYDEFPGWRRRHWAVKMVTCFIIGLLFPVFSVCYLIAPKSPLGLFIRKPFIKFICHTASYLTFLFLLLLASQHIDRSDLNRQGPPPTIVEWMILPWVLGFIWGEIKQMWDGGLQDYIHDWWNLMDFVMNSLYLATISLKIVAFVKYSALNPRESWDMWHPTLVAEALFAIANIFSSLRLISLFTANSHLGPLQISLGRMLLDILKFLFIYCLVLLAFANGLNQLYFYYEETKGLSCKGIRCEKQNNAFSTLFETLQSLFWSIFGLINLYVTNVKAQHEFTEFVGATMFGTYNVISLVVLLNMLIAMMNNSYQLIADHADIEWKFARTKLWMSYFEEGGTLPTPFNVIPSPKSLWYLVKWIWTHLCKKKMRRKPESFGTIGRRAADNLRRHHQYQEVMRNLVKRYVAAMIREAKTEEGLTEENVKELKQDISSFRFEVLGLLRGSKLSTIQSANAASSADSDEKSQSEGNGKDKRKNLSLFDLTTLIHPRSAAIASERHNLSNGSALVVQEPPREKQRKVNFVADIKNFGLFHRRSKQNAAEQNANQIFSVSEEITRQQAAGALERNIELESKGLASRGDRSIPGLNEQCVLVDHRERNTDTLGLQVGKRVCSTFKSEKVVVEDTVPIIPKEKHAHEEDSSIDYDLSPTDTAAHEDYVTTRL
#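 Assay system: Stable TRPC4beta/mu-opioid receptor HEK293 cells | Reagent: DAMGO in two steps, submaximal then maximal | Compound dosing: Single concentration per test compound | Signal: Fluo4 Ca2+ flux fluorescence | Evaluation: Per-well B score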
# TRPC4 PAM: allosterically enhances the mouse TRPC4 cation channel; HEK293 TRPC4beta/mu-opioid, DAMGO EC20, Fluo-4 Ca2+ flux; stronger effect = higher value; AID 2227; B-score at 10 µM; actives 0.42% (n = 310,000);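 active means B-score of calcium response area above 5 SD of library B-scores, with initial fluorescence ratio within 5 SD of library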
# TRPC4 agonist: TRPC4 (mouse) channel activation. Q9QUQ5. HEK293 TRPC4beta/mu-opioid, Fluo4 calcium fluorescence; stronger effect = higher value. B-score at 10 µM. actives 0.49% (n = 310,000). AID 2237;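 active means B-score above 5 SD of library B-scores, and initial fluorescence ratio not above library mean plus 5 SD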;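 further: positive B-score marks a calcium rise read as TRPC4 activation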
#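 Assay system: HEK293 cells stably co-expressing mouse TRPC4beta and mu-opioid receptor / Timing: Fluo4 dye loading 45 min at room temperature, 110 s recording / Signal: Fluo4 calcium-sensitive dye fluorescence, kinetic, 1 Hz baseline / Read-out: integrated baseline-normalised fluorescence ratio, converted to per-well B score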
# TRPC6 activator: activators of mouse TRPC6 channel; B-score at 10 µM; actives 0.13% (n = 310,000); HEK293-TRPC6 membrane potential dye fluorescence; stronger effect = higher value;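 active means B-score of the integrated fluorescence ratio above library mean plus 3 SD, and starting fluorescence ratio within library mean plus 5 SD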;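 further: higher score means more depolarization so channel activation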
# TRPC6 inhibitor: mouse TRPC6 channel inhibition; HEK293-TRPC6, membrane potential dye, ACh-evoked depolarization; stronger effect = lower value; B-score at 10 µM; actives 1.1% (n = 310,000);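 active means B-score under library mean minus 3 SD, initial fluorescence not abnormally high, positive integrated signal ratio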;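 further: B-score derived from integrated fluorescence ratio over the kinetic read; more negative B-score means stronger inhibition of depolarization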
# Numbers stand for hits; 0 = inactive. A selection: hits, their analogues and other compounds. The true share with any hit is near 2.9%.
SMILES,Kir21 inh,TRPC4 block,TRPC4 PAM,TRPC4 agonist,TRPC6 activator,TRPC6 inhibitor
O=C1Nc2cc(C(=O)NCCCN3CCOCC3)ccc2S/C1=C/c1ccccc1F,0,-6,0,0,0,0
N=c1c2c(n(Cc3ccc(Cl)cc3)c3c1CCC3)CCC2,0,-7,0,0,0,0
CCN1CC(CN(C)Cc2nc(Cc3ccccc3)no2)CC1=O (stereo not given),0,0,0,0,0,0
O=C(CCNS(=O)(=O)c1ccccc1)Nc1ccccc1,0,0,0,0,0,0
CCc1ccccc1Oc1ccc(S(=O)(=O)N2CCN(C)CC2)cn1,0,0,0,0,0,0
CN1CCN(NC(=O)c2cc(-c3ccc(Cl)s3)nc3ccccc23)CC1,-4.5,0,0,0,0,0
O=C(O)/C=C/C(=O)NNC(=O)c1cccc(Br)c1,0,0,0,0,0,0
COc1ccc(C(CNC(=S)NCc2ccccc2)N2CCCC2)cc1 (stereo not given),0,-6,0,0,0,0
CC(=O)Nc1ccc(NC(=O)C2CCCN(c3nnc(-n4cccc4)s3)C2)cc1 (stereo not given),-4.61,0,0,0,0,0
Cc1ccc(C2N(c3cccc(Cl)c3)C(=O)C3CCCN32)o1 (stereo not given),0,0,33,0,0,0
Cc1ccc(OCCCCN2CCCCC2)c(C)c1,0,0,0,0,0,0
COc1ccc(CN2CC(C(=O)NCCC(C)C)CC2=O)cc1 (stereo not given),0,0,0,0,0,0
CC(C)n1c(SCC(=O)N2c3ccccc3Sc3ccccc32)nc2c1c(=O)n(C)c(=O)n2C,0,0,17,0,0,0
CC(C)n1c(SCc2ccccc2F)nc2c1c(=O)n(C)c(=O)n2C,-4.6,0,0,0,0,0
COc1ccc(C[C@H]2CN3C(=NC[C@H]3Cc3ccccc3)N2CCNC(=O)c2ccc(C)c(Br)c2)cc1,-7.35,0,0,0,0,0
CCC(C)NCCOc1ccc(C(C)(C)c2ccccc2)cc1 (stereo not given),-11.5,0,0,0,0,0
O=C(Nc1ccnn1C1CCN(CCCC2CCCC2)CC1)c1ccccc1Cl,0,-8,0,0,0,0
Cc1cc(Br)c(OCC(=O)NN)c2c1CCC2,0,0,0,0,0,0
CC(OC(=O)CCCN=C1NS(=O)(=O)c2ccccc21)C(=O)NC1CCCCC1C (stereo not given),0,0,0,0,0,0
CC(=O)c1ccc(N2CCN(C(=O)c3cc4c(s3)CCCC4)CC2)cc1,0,0,10,0,0,0
O=C(O)/C=C\C(=O)Nc1ccc(N2CCN(c3ccc(Cl)c(Cl)c3)CC2)cc1,0,-6,0,0,0,0
CC(=O)N1CC(C)Sc2ccc(S(=O)(=O)NCCc3cccc(C)c3)cc21 (stereo not given),0,0,0,0,0,0
CC(C)[C@H]1CN=C2N(CCNC(=O)CCC3CCCCC3)[C@H](Cc3ccc(O)cc3)CN21,0,0,0,0,0,0
Cc1ccc2nc(C(=O)N3CCc4c([nH]c5ccccc45)C3c3ccccn3)cn2c1 (stereo not given),0,0,0,81,0,0
Cc1cc(-c2ccc(Cl)cc2Cl)c(C#N)c(=O)[nH]1,0,0,0,0,0,0
SMILES,Kir21 inh,TRPC4 block,TRPC4 PAM,TRPC4 agonist,TRPC6 activator,TRPC6 inhibitor
COC(=O)C1CC(=O)N(Cc2ccccc2)C1 (stereo not given),0,0,0,0,0,0
O=C(c1cccc(NS(=O)(=O)c2ccc(F)c(F)c2)c1)N1CCN(Cc2ccccc2)CC1,0,0,0,81,0,0
O=S(=O)(NCCSc1ccc(Cl)cc1)c1ccc2c(c1)OCCO2,-5.4,0,0,0,0,0
COc1ccc(NS(=O)(=O)c2csc(C(N)=O)c2)cc1OC,0,0,16,0,0,0
COC(=O)c1c2c(nc3ccccc13)CCC2,0,0,0,0,0,0
Cc1ncc(S(=O)(=O)c2ccc(Cl)cc2)c(-c2ccccc2)n1,-4.8,0,0,0,0,0
O=C(N/N=C\c1c[nH]c2ccccc12)c1ccc(O)cc1,0,0,0,0,0,0
c1ccc(-c2nc(N3CCOCC3)c3ccccc3n2)nc1,0,0,0,0,0,0
COc1ccc(CN2CCC(C(=O)c3ccc(Cl)cc3)CC2)cc1,-9.8,0,0,0,0,0
Cc1ccc(OCCCCN2CCC(C)CC2)c(Br)c1,-6,0,0,0,0,0
C/C=C/c1ccc(OCC(O)CNCC(c2ccc(OC)cc2)N(C)C)c(OC)c1 (stereo not given),0,0,0,0,0,0
Cc1ncc(CN2CCCC(C(=O)Nc3ccc(-c4cccc(F)c4)cc3)C2)n1C (stereo not given),-4.29,0,0,0,0,0
CC1=NN(c2ccccc2)C(=O)/C1=C\c1c(C)[nH]n(-c2ccccc2)c1=O,0,0,0,0,0,0
COc1ccc(C)cc1S(=O)(=O)NC(C)C(=O)Nc1ccc2c(c1)OCO2 (stereo not given),0,0,0,0,0,0
CCN1CCN(c2c(Cl)cccc2NC(=O)c2ccc([N+](=O)[O-])o2)CC1,0,0,0,0,0,-8.69
CCN1CCN(c2ccc(S(=O)(=O)N3CCCCC3)cc2NC(=O)c2cccc(OC(F)F)c2)CC1,0,0,19,0,0,0
COc1ccc(OC2CCN(S(=O)(=O)c3ccc(F)cc3)CC2)cc1,0,0,0,0,0,0
COc1ccc(C(=O)CC(=O)C(=O)Nc2ccc(C)c(Cl)c2)cc1,0,0,0,0,0,0
CN(CC(=O)Nc1ccc(F)cc1)C(=O)CCc1ccccc1,0,0,0,0,0,0
COc1ccc(-n2cc(CN(C)CCO)c(-c3cccc(F)c3)n2)cc1,0,0,0,0,0,0
CN1CCN(C(=O)N2c3ccccc3C=Cc3ccccc32)CC1,0,0,13,0,0,0
C=C(c1ccc(O)cc1)c1ccc(O)cc1,0,-6,0,0,0,0
COc1cc2cc(C(N)=O)c(N)nc2cc1OC,0,0,13,0,0,0
Cc1ccc(-c2cc(C(=O)OCC(=O)N(C)c3c(N)n(Cc4ccccc4)c(=O)[nH]c3=O)c3ccccc3n2)o1,0,0,0,0,0,0
CCc1nc(C)cn1S(=O)(=O)c1cc(C)c(OC)c(C)c1C,-5.59,0,0,0,0,0
O/N=C1/C2C3C(Br)C4C5CC(C1C53)C24 (stereo not given),0,0,0,0,0,0
COc1ccc(C(=O)N/N=C/c2ccc(OC(=O)c3ccccc3)cc2)cc1,0,0,0,0,0,0
